Reference: ChEMBL document CHEMBL1123952, “(Phosphinyloxy)acyl amino acid inhibitors of angiotensin converting enzyme (ACE). 1. Discovery of (S)-1-[6-amino-2-[[hydroxy(4-phenylbutyl)phosphinyl]oxy]-1-oxohexyl]-L -proline a novel orally active inhibitor of ACE” (J Med Chem, 1988)

How the values were obtained:
[1] = tested on: Rattus norvegicus; assay: In vivo inhibition angiotensin I induced pressor effect after po administration of 5 umol/kg in rats; type: functional
In short: (§1)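 Normotensive catheterized male Sprague-Dawley rats (225-275 g), conscious and unrestrained. Compound was given orally at 5.0 µmol/kg in water, 5% NaHCO3 or 1% agar suspension. Angiotensin I (310 ng/kg iv) pressor responses were compared with pre-dose responses for up to 280 min. Maximum percent inhibition is the mean of four animals.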

[2] = tested on: Rattus norvegicus; assay: In vivo inhibition of angiotensin I induced pressor effect after iv administration in rats; type: functional
In short: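 Conscious, unrestrained male Sprague-Dawley rats (225-275 g) with aortic and vena caval catheters, recovered at least 2 weeks. […] Compound was given iv in water or 5% NaHCO3 and responses followed up to 70 min. Maximum inhibition was averaged over four rats per dose; ED50 was interpolated from the maximum-inhibition vs dose plot.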

[3] = biological target: T1, Angiotensin-converting enzyme (Oryctolagus cuniculus, UniProt P12822); assay: In vitro inhibition of angiotensin I converting enzyme in rabbit lung with hippuryl-histidyl-leucine as substrate; type: tissue-based; conditions: read-out: I50
T1 sequence (P12822 whole entry): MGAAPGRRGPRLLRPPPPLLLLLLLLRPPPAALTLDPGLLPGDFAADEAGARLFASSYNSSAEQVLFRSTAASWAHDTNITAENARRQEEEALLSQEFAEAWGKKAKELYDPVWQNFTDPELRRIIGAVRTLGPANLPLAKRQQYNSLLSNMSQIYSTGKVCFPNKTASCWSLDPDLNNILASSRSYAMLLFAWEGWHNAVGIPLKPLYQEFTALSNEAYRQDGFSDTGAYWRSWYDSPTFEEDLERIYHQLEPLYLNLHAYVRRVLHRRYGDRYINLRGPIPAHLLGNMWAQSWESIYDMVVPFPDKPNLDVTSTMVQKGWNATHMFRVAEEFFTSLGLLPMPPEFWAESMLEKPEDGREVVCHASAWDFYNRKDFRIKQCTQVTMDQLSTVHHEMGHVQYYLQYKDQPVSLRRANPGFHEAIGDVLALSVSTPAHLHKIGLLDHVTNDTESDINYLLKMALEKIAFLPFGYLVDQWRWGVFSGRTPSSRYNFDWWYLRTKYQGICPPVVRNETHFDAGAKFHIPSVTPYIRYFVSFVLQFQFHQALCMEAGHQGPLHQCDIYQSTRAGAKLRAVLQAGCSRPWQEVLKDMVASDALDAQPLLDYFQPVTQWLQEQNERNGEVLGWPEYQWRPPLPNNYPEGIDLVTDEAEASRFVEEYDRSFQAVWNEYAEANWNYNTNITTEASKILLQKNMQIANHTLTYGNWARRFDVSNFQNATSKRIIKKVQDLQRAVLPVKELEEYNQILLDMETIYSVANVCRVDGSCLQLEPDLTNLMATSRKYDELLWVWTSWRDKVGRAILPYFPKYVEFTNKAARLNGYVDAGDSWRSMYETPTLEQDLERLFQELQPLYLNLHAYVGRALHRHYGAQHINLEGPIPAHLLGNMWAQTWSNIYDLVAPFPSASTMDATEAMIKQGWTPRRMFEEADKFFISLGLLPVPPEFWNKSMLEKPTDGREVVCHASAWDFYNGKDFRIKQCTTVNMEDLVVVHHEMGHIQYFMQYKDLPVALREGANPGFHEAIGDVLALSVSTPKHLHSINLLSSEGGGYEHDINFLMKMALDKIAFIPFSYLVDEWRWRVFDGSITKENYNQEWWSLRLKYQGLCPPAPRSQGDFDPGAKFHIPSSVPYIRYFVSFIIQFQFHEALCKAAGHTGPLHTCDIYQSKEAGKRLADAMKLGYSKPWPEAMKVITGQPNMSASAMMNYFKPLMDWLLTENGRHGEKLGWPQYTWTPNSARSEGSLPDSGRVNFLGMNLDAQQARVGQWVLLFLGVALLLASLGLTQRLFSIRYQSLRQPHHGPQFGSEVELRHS
In short: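 Rabbit lung ACE with synthetic substrate hippurylhistidylleucine; the liberated hippuric acid was quantitated spectrophotometrically. Conditions follow the authors' earlier method.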

[4] = tested on: Rattus norvegicus; assay: In vivo inhibition of angiotensin I induced pressor effect after po administration in rats; type: functional
In short: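 Oral dosing of conscious catheterized male Sprague-Dawley rats (225-275 g) in water, 5% NaHCO3 or 1% agar suspension. Angiotensin I (310 ng/kg iv) pressor responses were followed up to 280 min against pre-dose values, with four rats per dose. ED50 was interpolated from a plot of maximum inhibition vs dose.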

[5] = tested on: Rattus norvegicus; assay: In vivo inhibition angiotensin I induced pressor effect after (5 uML/kg) p.o. administration in rats; type: functional; in short: as §1

Row | Structure (SMILES) | inhibition in vivo at 5 µmol/kg [1] [%] | ED50 [2] [µmol/kg] | IC50 [3] [nM] | ED50 [4] [µmol/kg] | Inhibition [5] [%]
1 | NCCCC[C@H](OP(=O)(O)CCCCCc1ccccc1)C(=O)N1CCC[C@H]1C(=O)O | 65 | 0.067 | 14 | – | –
2 | N=C(N)NCCCC[C@H](OP(=O)(O)CCCCc1ccccc1)C(=O)N1CCC[C@H]1C(=O)O | 48 | 0.045 | 6.2 | – | –
3 | CCCCC(C)CP(=O)(O)O[C@@H](CCCCN)C(=O)N1CCC[C@H]1C(=O)O (stereo not given in full) | 68 | 0.14 | 40 | – | –
4 | NCCC[C@H](OP(=O)(O)CCCCc1ccccc1)C(=O)N1CCC[C@H]1C(=O)O | 28 | 1 | 390 | – | –
5 | C[C@H](OP(=O)(O)CCCCc1ccccc1)C(=O)N1CCC[C@H]1C(=O)O | – | 0.75 | 59 | > 25 | –
6 | C[C@H](N[C@@H](CCc1ccccc1)C(=O)O)C(=O)N1CCC[C@H]1C(=O)O [ENALAPRILAT ANHYDROUS] | – | 0.033 | – | 5.13 | –
7 | CC(C)CCCP(=O)(O)O[C@@H](CCCCN)C(=O)N1CCC[C@H]1C(=O)O | 69 | 0.095 | 150 | – | –
8 | NCCCC[C@H](OP(=O)(O)CCc1ccccc1)C(=O)N1CCC[C@H]1C(=O)O | 65 | 0.217 | 190 | 1.39 | –
9 | CCCCP(=O)(O)O[C@@H](CCCCN)C(=O)N1CCC[C@H]1C(=O)O | 27 | 0.091 | 96 | – | –
10 | NCCCC[C@H](NP(=O)(O)CCCCc1ccccc1)C(=O)N1CCC[C@H]1C(=O)O | – | 0.022 | 9 | 2.6 | –
11 | NCCCC[C@H](OP(=O)(O)CCCCC1CCCCC1)C(=O)N1CCC[C@H]1C(=O)O | 68 | 0.18 | 55 | 2.3 | –
12 | CCCCCCCP(=O)(O)O[C@@H](CCCCN)C(=O)N1CCC[C@H]1C(=O)O | 75 | 0.12 | 19 | 0.62 | –
13 | NCCCC[C@H](OP(=O)(O)CCCCc1cccnc1)C(=O)N1CCC[C@H]1C(=O)O | 56 | 0.19 | 94 | – | –
14 | C[C@H](CS)C(=O)N1CCC[C@H]1C(=O)O [CAPTOPRIL] | – | 0.092 | – | 0.73 | –
15 | CCCCCCCCCP(=O)(O)O[C@@H](CCCCN)C(=O)N1CCC[C@H]1C(=O)O | 23 | 0.13 | 31 | – | –
16 | CCOC(=O)[C@H](CCc1ccccc1)N[C@@H](C)C(=O)N1CCC[C@H]1C(=O)O | – | – | – | 0.46 | –
17 | NCCCC[C@H](OP(=O)(O)CCCCc1ccc(F)cc1)C(=O)N1CCC[C@H]1C(=O)O | 81 | 0.067 | 31 | 0.89 | –
18 | C[C@H](CP(=O)(O)CCCCc1ccccc1)C(=O)N1CCC[C@H]1C(=O)O | – | – | 220 | – | –

Row | Structure (SMILES) | inhibition in vivo at 5 µmol/kg [1] [%] | ED50 [2] [µmol/kg] | IC50 [3] [nM] | ED50 [4] [µmol/kg] | Inhibition [5] [%]
19 | N=C(N)NCCC[C@H](OP(=O)(O)CCCCc1ccccc1)C(=O)N1CCC[C@H]1C(=O)O | 40 | 0.12 | 19 | – | –
20 | O=C(O)[C@@H]1CCCN1C(=O)[C@H](CCc1ccccc1)OP(=O)(O)CCCCc1ccccc1 | – | 29 | 640 | – | –
21 | CCCC[C@H](OP(=O)(O)CCCCc1ccccc1)C(=O)N1CCC[C@H]1C(=O)O | – | > 1.4 | 180 | – | –
22 | CCCCCCCCP(=O)(O)O[C@@H](CCCCN)C(=O)N1CCC[C@H]1C(=O)O | 83 | 0.091 | 38 | 1.4 | –
23 | CC(=O)NCCC[C@H](OP(=O)(O)CCCCc1ccccc1)C(=O)N1CCC[C@H]1C(=O)O | 4 | 0.25 | 42 | – | –
24 | NCCCCC[C@H](OP(=O)(O)CCCCc1ccccc1)C(=O)N1CCC[C@H]1C(=O)O | – | > 1.5 | 110 | – | –
25 | CCCCCCCCCCP(=O)(O)O[C@@H](CCCCN)C(=O)N1CCC[C@H]1C(=O)O | 2 | 0.17 | 95 | – | –
26 | NCCCC[C@H](OP(=O)(O)CCCc1ccccc1)C(=O)N1CCC[C@H]1C(=O)O | 67 | 0.069 | 190 | 2.62 | –
27 | NCCCCC(CP(=O)(O)CCCCc1ccccc1)C(=O)N1CCC[C@H]1C(=O)O (stereo not given in full) | – | 0.18 | 85 | 35 | –
28 | CCCCCC(C)P(=O)(O)O[C@@H](CCCCN)C(=O)N1CCC[C@H]1C(=O)O (stereo not given in full) | 29 | 0.13 | 61 | – | –
29 | N=C(N)NCCCCC[C@H](OP(=O)(O)CCCCc1ccccc1)C(=O)N1CCC[C@H]1C(=O)O | – | > 1.5 | 32 | – | –
30 | NCCCC[C@H](OP(=O)(O)CCCCc1ccccc1)C(=O)N1CCC[C@H]1C(=O)O [CERONAPRIL] | – | 0.063 | 36 | 0.53 | 90
31 | CC(=O)NCCCC[C@H](OP(=O)(O)CCCCc1ccccc1)C(=O)N1CCC[C@H]1C(=O)O | – | < 1.4 | 180 | – | –
32 | C[C@H](NP(=O)(O)CCCCc1ccccc1)C(=O)N1CCC[C@H]1C(=O)O | – | 0.05 | 12 | 25 | –
33 | CCCCCP(=O)(O)O[C@@H](CCCCN)C(=O)N1CCC[C@H]1C(=O)O | 57 | 0.071 | 27 | – | –
34 | CC(C)C[C@H](OP(=O)(O)CCCCc1ccccc1)C(=O)N1CCC[C@H]1C(=O)O | – | – | 3800 | – | –
35 | CCCCCCP(=O)(O)O[C@@H](CCCCN)C(=O)N1CCC[C@H]1C(=O)O | 82 | 0.036 | 24 | 0.94 | –
